pEC50, pIC50: −log10 of the molar value. Activity calls are given as the source filed them. The calls are words filed in the database; no cut-off is given here.
Legend:
[1] = biological target: T1, Integrin alpha-IIb/beta-3 (Homo sapiens, UniProt P05106+P08514); test: Inhibition of fibrinogen binding to alpha2bbeta3 isolated from human HEL cells incubated for 1 hr by […] competitive solid-phase binding assay
Integrin alpha-5/beta-1 [2] = biological target: T2, Integrin alpha-5/beta-1 (Homo sapiens, UniProt P05556+P08648); test: Inhibition of fibronectin binding to alpha5beta1 isolated from human K562 cells incubated for 1 hr by […] competitive solid-phase binding assay; assay type: tissue-based
Summary of the method: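 Plates coated overnight at 4 °C in carbonate buffer pH 9.6 with fibronectin 0.5 µg/mL (αvβ3, αvβ6, α5β1), fibrinogen 10 µg/mL (αIIbβ3, αvβ5) or ICAM-1 (αLβ2). Blocked 1 h in buffer containing Ca/Mg/Mn 1 mM each and 1% BSA. Purified integrin (3–10 µg/mL) incubated with compound (10⁻⁴–10⁻¹⁰ M) 1 h at room temperature. Bound integrin detected with primary antibody then AlexaFluor488 secondary, Ex485/Em535. Duplicate, at least three repeats.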

SK-MEL-24 = test: Toxicity in human SK-MEL-24 cells assessed as induction of cell necrosis and/or apoptosis incubated for 3 hrs by annexin V-PE and 7-AAD staining based by flow cytometry; conditions: sk-mel-24, 3 h
Summary of the method: (§1)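 After 3 h incubation, cells resuspended in complete medium and stained with annexin V-PE/7-AAD reagent for 20 min at room temperature in the dark. Flow cytometry sorted cells into viable, early apoptotic and late apoptotic/necrotic populations.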

MCF7 = test: Toxicity in human MCF7 cells assessed as induction of cell necrosis and/or apoptosis incubated for 3 hrs by annexin V-PE and 7-AAD staining based by flow cytometry; conditions: mcf7, 3 h; summary of the method: as §1
HT-29 = test: Toxicity in human HT-29 cells assessed as induction of cell necrosis and/or apoptosis incubated for 3 hrs by annexin V-PE and 7-AAD staining based by flow cytometry; conditions: ht-29, 3 h; summary of the method: as §1
K562 = test: Toxicity in human K562 cells assessed as induction of cell necrosis and/or apoptosis incubated for 3 hrs by annexin V-PE and 7-AAD staining based by flow cytometry; conditions: k562, 3 h; summary of the method: as §1
HEL = test: Toxicity in human HEL cells assessed as induction of cell necrosis and/or apoptosis incubated for 3 hrs by annexin V-PE and 7-AAD staining based by flow cytometry; summary of the method: as §1
Integrin alpha-V/beta-5 [3] = biological target: T3, Integrin alpha-V/beta-5 (Homo sapiens, UniProt P06756+P18084); test: Agonist activity at alphaVbeta5 in human MCF7 cells assessed as increase in cell adhesion to fibrinogen pre-incubated for 30 mins before fibrinogen and further incubated for 1 hr by nitrophenyl-N-acetyl-beta-D-glucosaminide substrate based chromogenic assay
Summary of the method: (§2)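 Compound or methanol vehicle pre-incubated with cells for 30 min at room temperature. Cells then plated on wells coated overnight at 4 °C with fibronectin 10 µg/mL (SK-MEL-24, K562, HT-29) or fibrinogen 10 µg/mL (MCF7, HEL). Seeding was 50,000 cells/well, or 100000 for HEL. Adhesion ran 1 h at room temperature. Wells washed with 1% BSA/PBS. Adherent cells read by hexosaminidase substrate, absorbance 405 nm. Quadruplicate, at least three repeats.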

Integrin alpha-V/beta-6 [4] = biological target: T4, Integrin alpha-V/beta-6 (Homo sapiens, UniProt P06756+P18564); test: Agonist activity at alphaVbeta6 in human HT-29 cells assessed as increase in cell adhesion to fibronectin pre-incubated for 30 mins before fibronectin and further incubated for 1 hr by nitrophenyl-N-acetyl-beta-D-glucosaminide substrate based chromogenic assay; summary of the method: as §2
Integrin alpha-4/beta-1 [5] = biological target: T5, Integrin alpha-4/beta-1 (Homo sapiens, UniProt P05556+P13612); test: Agonist activity at alpha4beta1 in human Jurkat E6.1 cells assessed as increase in cell adhesion to VCAM1 pre-incubated for 30 mins before VCAM1 and further incubated for 30 mins by […]; assay type: cell-based
Summary of the method: (§3)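 Jurkat E6.1 cells labelled with CellTracker green CMFDA (12.5 µM, 30 min, 37 °C), washed, then pre-incubated 30 min at 37 °C with compound or methanol. Plated at 500,000/well on VCAM-1 (α4β1) or ICAM-1 (αLβ2) coated wells (5 µg/mL) for 30 min at 37 °C. Cells lysed in 0.5% Triton X-100; fluorescence read Ex485/Em535. Quadruplicate, at least three repeats.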

[6] = biological target: T1, Integrin alpha-IIb/beta-3; test: Agonist activity at alpha2bbeta3 in human HEL cells assessed as increase in cell adhesion to fibrinogen pre-incubated for 30 mins before fibrinogen and further incubated for 1 hr by nitrophenyl-N-acetyl-beta-D-glucosaminide substrate based chromogenic assay
Summary of the method: (§4)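 Compound or methanol vehicle pre-incubated with cells for 30 min at room temperature. Cells then plated on wells coated overnight at 4 °C with fibronectin 10 µg/mL (SK-MEL-24, K562, HT-29) or fibrinogen 10 µg/mL (MCF7, HEL). Seeding was 50,000 cells/well, or 100000 for HEL. Adhesion ran 1 h at room temperature. Wells washed with 1% BSA/PBS. Quadruplicate, at least three repeats.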

[7] = biological target: T1, Integrin alpha-IIb/beta-3; test: Antagonist activity at alpha2bbeta3 in human HEL cells assessed as reduction in cell adhesion to fibrinogen pre-incubated for 30 mins before fibrinogen and further incubated for 1 hr by nitrophenyl-N-acetyl-beta-D-glucosaminide substrate based chromogenic assay; summary of the method: as §4
Integrin alpha-4/beta-1 [8] = biological target: T5, Integrin alpha-4/beta-1; test: Antagonist activity at alpha4beta1 in human Jurkat E6.1 cells assessed as reduction in cell adhesion to VCAM1 pre-incubated for 30 mins before VCAM1 and further incubated for 30 mins by […]; assay type: cell-based
[9] = biological target: T6, Integrin alpha-L/beta-2 (LFA-1) (Homo sapiens, UniProt P05107+P20701); test: Antagonist activity at alphaLbeta2 in human Jurkat E6.1 cells assessed as reduction in cell adhesion to ICAM1 pre-incubated for 30 mins before ICAM1 and further incubated for 30 mins by […]; assay type: cell-based; summary of the method: as §3
Integrin alpha-V/beta-3 [10] = biological target: T7, Integrin alpha-V/beta-3 (Homo sapiens, UniProt P05106+P06756); test: Inhibition of fibronectin binding to human recombinant alphaVbeta3 expressed in HEK293 cells incubated for 1 hr by […] competitive solid-phase binding assay; assay type: cell-based
Integrin alpha-V/beta-5 [11] = biological target: T3, Integrin alpha-V/beta-5; test: Inhibition of fibrinogen binding to alphaVbeta5 isolated form human mCf7 cells incubated for 1 hr by […] competitive solid-phase binding assay
Integrin alpha-V/beta-6 [12] = biological target: T4, Integrin alpha-V/beta-6; test: Inhibition of fibronectin binding to alphaVbeta6 isolated form human HT-29 cells incubated for 1 hr by […] competitive solid-phase binding assay; assay type: tissue-based
Integrin alpha-4/beta-1 [13] = biological target: T5, Integrin alpha-4/beta-1; test: Inhibition of fibronectin binding to […] isolated from human Jurkat E6.1 cells incubated for 1 hr by scintillation-proximity assay based competitive solid-phase binding assay; assay type: tissue-based
Integrin alpha-V/beta-3 [14] = biological target: T7, Integrin alpha-V/beta-3; test: Agonist activity at alphaVbeta3 in human SK-MEL-24 cells assessed as increase in cell adhesion to fibronectin at 2 to 10 ug/ml pre-incubated for 30 mins and further incubated for 1 hr by nitrophenyl-N-acetyl-beta-D-glucosaminide substrate based chromogenic assay; conditions: filed as agonist, dose 2-10 µg/ml, time 90.0 min
Integrin alpha-V/beta-3 [15] = biological target: T7, Integrin alpha-V/beta-3; test: Agonist activity at alphaVbeta3 in human SK-MEL-24 cells assessed as increase in cell adhesion to fibronectin at 10 ug/ml pre-incubated for 30 mins and further incubated for 1 hr in presence of in presence of integrin antagonist c(-RGDfV) by nitrophenyl-N-acetyl-beta-D-glucosaminide substrate based chromogenic assay; conditions: dose 10.0 µg/ml, time 90.0 min
Integrin alpha-V/beta-3 [16] = biological target: T7, Integrin alpha-V/beta-3; test: Agonist activity at alphaVbeta3 in human SK-MEL-24 cells assessed as increase in cell adhesion to fibronectin at 10 ug/ml pre-incubated for 30 mins and further incubated for 1 hr in presence of neutralizing antibody against the alphaV integrin subunit by nitrophenyl-N-acetyl-beta-D-glucosaminide substrate based chromogenic assay; conditions: dose 10.0 µg/ml, time 90.0 min
Integrin alpha-V/beta-3 [17] = biological target: T7, Integrin alpha-V/beta-3; test: Agonist activity at alphaVbeta3 in human SK-MEL-24 cells assessed as increase in cell adhesion to fibronectin pre-incubated for 30 mins before fibronectin and further incubated for 1 hr by nitrophenyl-N-acetyl-beta-D-glucosaminide substrate based chromogenic assay; summary of the method: as §2
Integrin alpha-V/beta-6 [18] = biological target: T4, Integrin alpha-V/beta-6; test: Antagonist activity at alphaVbeta6 in human HT-29 cells assessed as reduction in cell adhesion to fibronectin pre-incubated for 30 mins before fibronectin and further incubated for 1 hr by nitrophenyl-N-acetyl-beta-D-glucosaminide substrate based chromogenic assay; summary of the method: as §4
Integrin alpha-5/beta-1 [19] = biological target: T2, Integrin alpha-5/beta-1; test: Agonist activity at alpha5beta1 in human K562 cells assessed as increase in cell adhesion to fibronectin pre-incubated for 30 mins before fibronectin and further incubated for 1 hr by nitrophenyl-N-acetyl-beta-D-glucosaminide substrate based chromogenic assay; summary of the method: as §2
[20] = biological target: T6, Integrin alpha-L/beta-2 (LFA-1); test: Agonist activity at alphaLbeta2 in human Jurkat E6.1 cells assessed as increase in cell adhesion to ICAM1 pre-incubated for 30 mins before ICAM1 and further incubated for 30 mins by […]; assay type: cell-based; summary of the method: as §3
Integrin alpha-5/beta-1 [21] = biological target: T2, Integrin alpha-5/beta-1; test: Agonist activity at alpha5beta1 in human K562 cells assessed as increase in cell adhesion to fibronectin pre-incubated for 30 mins and further incubated for 1 hr by nitrophenyl-N-acetyl-beta-D-glucosaminide substrate based chromogenic assay; conditions: filed as agonist, time 90.0 min; summary of the method: as §2
Integrin alpha-5/beta-1 [22] = biological target: T2, Integrin alpha-5/beta-1; test: Agonist activity at alpha5beta1 in human K562 cells assessed as increase in cell adhesion to fibronectin at 10 ug/ml pre-incubated for 30 mins and further incubated for 1 hr in presence of integrin antagonist c(-RGDfV) by nitrophenyl-N-acetyl-beta-D-glucosaminide substrate based chromogenic assay; conditions: dose 10.0 µg/ml, time 90.0 min
Summary of the method: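 Agonist-coated wells (10 µg/mL in methanol). Cells pre-treated 10 min before plating with neutralizing anti-α5, anti-αv or anti-α4 antibody (10 µg/mL), or pre-incubated with c(-RGDfV) (1 µM). K562 plated at 50,000/well and Jurkat E6.1 at 500,000/well. Adhesion quantified as in the standard assay.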

Integrin alpha-5/beta-1 [23] = biological target: T2, Integrin alpha-5/beta-1; test: Agonist activity at alpha5beta1 in human K562 cells assessed as increase in cell adhesion to fibronectin at 10 ug/ml […] and further incubated for 1 hr in presence of neutralizing antibody against the alpha5 integrin subunit by nitrophenyl-N-acetyl-beta-D-glucosaminide substrate based chromogenic assay; conditions: dose 10.0 µg/ml, time 90.0 min
[24] = biological target: T1, Integrin alpha-IIb/beta-3; test: Agonist activity at alpha2bbeta3 in human K562 cells assessed as increase in cell adhesion to fibrinogen pre-incubated for 30 mins and further incubated for 1 hr in presence of alpha2bbeta3 antagonist Tirofiban by nitrophenyl-N-acetyl-beta-D-glucosaminide substrate based chromogenic assay; conditions: filed as agonist, time 90.0 min
Integrin alpha-5/beta-1 [25] = biological target: T2, Integrin alpha-5/beta-1; test: Agonist activity at alpha5beta1 in human K562 cells assessed as assessed as increase in ERK1/2 phosphorylation at 1 to 100 nM by Western blot analysis; assay type: cell-based; conditions: filed as agonist, dose 1-100 nM
Integrin alpha-4/beta-1 [26] = biological target: T5, Integrin alpha-4/beta-1; test: Antagonist activity at alpha4beta1 in human Jurkat E6.1 cells assessed as reduction in VCAM-1 induced ERK1/2 phosphorylation at 1 to 100 nM by Western blot analysis; assay type: cell-based; conditions: filed as antagonist, dose 1-100 nM

Row | Compound | pIC50 (Integrin alpha-5/beta-1 [2]) | Activity (SK-MEL-24) | Activity (MCF7) | Activity (HT-29) | Activity (K562) | Activity (HEL) | pEC50 (Integrin alpha-V/beta-5 [3]) | pEC50 [6] | pIC50 [7] | pIC50 (Integrin alpha-4/beta-1 [8]) | pIC50 [9] | pIC50 (Integrin alpha-V/beta-3 [10]) | pIC50 (Integrin alpha-V/beta-5 [11]) | pIC50 (Integrin alpha-V/beta-6 [12]) | pIC50 (Integrin alpha-4/beta-1 [13]) | also measured
1 | NCc1ccc(NC(=O)N2C(=O)CC2CC(=O)O)cc1.O=C(O)C(F)(F)F (stereo unspecified) | 8.26 | Non-Toxic | Non-Toxic | Non-Toxic | Non-Toxic | Non-Toxic | 8.29 | < 5.30 | < 5.30 | < 5.30 | 5.62 | 8.25 | 8.42 | 7.09 | < 6.00 | pIC50 [1]: < 6.00; pEC50 (Integrin alpha-V/beta-6 [4]): 6.78; pEC50 (Integrin alpha-4/beta-1 [5]): < 5.30; Activity (Integrin alpha-V/beta-3 [14]): Dose-dependent effect; Activity (Integrin alpha-V/beta-3 [15]): inactive; Activity (Integrin alpha-V/beta-3 [16]): inactive
2 | Cc1ccccc1NC(=O)N1C(=O)CC1CC(=O)NCCC(=O)O (stereo unspecified) | 7.44 | Non-Toxic | Non-Toxic | Non-Toxic | Non-Toxic | Non-Toxic | 6.17 | < 5.30 | < 5.30 | 7.76 | < 5.30 | 6.94 | 6.20 | 7.63 | 7.91 | pEC50 (Integrin alpha-V/beta-3 [17]): 6.73; pIC50 (Integrin alpha-V/beta-6 [18]): 7.35; pEC50 (Integrin alpha-5/beta-1 [19]): 7.31; pEC50 [20]: < 5.30; Activity (Integrin alpha-5/beta-1 [21]): Dose-dependent effect; Activity (Integrin alpha-5/beta-1 [22]): inactive; Activity (Integrin alpha-5/beta-1 [23]): inactive; Activity [24]: Active; Activity (Integrin alpha-5/beta-1 [25]): Dose-dependent effect; Activity (Integrin alpha-4/beta-1 [26]): Dose-dependent effect
